Measurements from PMC10350030 (bioRxiv, 2023).
Entries after “also recorded” stand apart in the source; their conditions may differ.

Experiments:
FAM-Aβ42 = FAM-Aβ42 (Homo sapiens, UniProt P05067); assay type: biochemical; details: for enhancement of CP-induced degradation of FAM-Aβ42 by anti-oxidants: compared with CP only group
mature iPS neurons = experiment: Toxicity study with iPS neuronal cells; assay type: cell-based; details: 24 hours, Tuj-1 staining; for neuritic continuity of neurons treated with Aβ oligomers: Aβ Oligomer (20 μM)
Method in brief: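 Neurons came from iPS cells differentiated from blood stem cells and were used as mature cultures 12 days after seeding. They were treated with Aβ oligomers (20 µM), with or without test compound. Neuronal morphology and neurite continuity were assessed by immunocytochemistry for Tuj-1, a neuronal class III β-tubulin marker.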

[1] = Fluorescence spectra of FAM-Aβ42 during incubation in PBS; assay type: physicochemical; details: PBS buffer, 0 to 60 minutes, peptide alone
SH-SY5Y cells = experiment: ApopTag fluorescein in situ apoptosis detection assay with Aβ42 oligomers; assay type: cell-based; details: Aβ oligomer (20 μM) and AO (2 μM), 24 hours, compared to the control group
[2] = test system: hippocampal CA1 area from mouse brain slides; experiment: Extracellular fEPSP recording in hippocampal CA1 of brain slices; details: 1 hour
Method in brief: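 In hippocampal slices, the Schaffer collateral pathway was stimulated once every 15 s with 0.1 ms current pulses. Field potentials were recorded extracellularly in the CA1 stratum radiatum. fEPSP was measured as the negative deflection of the voltage trace from baseline. Maximal amplitude was summarised for four groups: control, Aβ (1 µM), test compound (0.1 µM), and Aβ plus test compound.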

FAM-Aβ42, sequence (P05067 672-713): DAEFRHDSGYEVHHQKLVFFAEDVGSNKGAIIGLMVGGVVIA

With O=C(O)CN(CCN(CC(=O)O)CC(=O)O)CC(=O)O [EDTA] the “effect of EDTA on Cu/Vc-induced degradation of FAM-Aβ42” value (FAM-Aβ42; Cu(II)/EDTA/Vc (1:10:20), control experiment) was “inhibited the degradation”.

With O=C1O[C@H]([C@@H](O)CO)C(O)=C1O [Vc, Vitamin C] the “degradation enhancement by Vc when incubated with AO” value (FAM-Aβ42; AO/Vc versus AO) was “no significant degradation enhancement”.

For COc1cc(/C=C/C(=O)CC(=O)/C=C/c2ccc(O)c(OC)c2)ccc1O [curcumin], the “enhancement of CP-induced degradation of FAM-Aβ42 by anti-oxidants” value (from here on “enhancement … by anti-oxidants”) (FAM-Aβ42) was “neither of these anti-oxidants could enhance the degradation”.

With NCCc1ccc(O)c(O)c1 [dopamine] the “enhancement … by anti-oxidants” value (FAM-Aβ42) was “neither of these anti-oxidants could enhance the degradation”.

With NC[C@H](O)c1ccc(O)c(O)c1 [norepinephrine] the “enhancement … by anti-oxidants” value (FAM-Aβ42) was “neither of these anti-oxidants could enhance the degradation”.

For Oc1ccc(/C=C/c2cc(O)cc(O)c2)cc1 [resveratrol], the “enhancement … by anti-oxidants” value (FAM-Aβ42) was “neither of these anti-oxidants could enhance the degradation”.

For “Aβ oligomers: Aβ42 oligomers prepared from Aβ42 peptide in F12 media at 4°C for 24 hours [reference compound]”, the “neuritic continuity of neurons treated with Aβ oligomers” value (mature iPS neurons) was “apparent broken neuritic segments” and the “neuritic continuity of neurons treated with Aβ oligomers” value (mature iPS neurons; listed as Aβ Oligomer) was “loss of neuritic continuity”.

For “FAM-Aβ42: a fluorescent dye conjugated Aβ [reference compound]”, the “fluorescence intensity of FAM-Aβ42 during incubation (aggregation-induced fluorescence quenching)” value [1] was “gradually decreasing”.

For ascorbate oxidase [AO], the “AO-mediated cleavage of FAM-Aβ42 under N2” value (FAM-Aβ42; N2 gas bubbled into the incubation buffer before incubation) was “considerably reduced”, the “cleavage of FAM-Aβ42” value (FAM-Aβ42; after 4 hours of incubation with AO) was “more than 50%” and the “level of cell apoptosis” value (SH-SY5Y cells) was “significantly reduced”. The “neuritic continuity of neurons treated with Aβ oligomers mixed with AO” value (mature iPS neurons; Aβ Oligomer (20 μM) and AO (2 μM)) was “no apparent broken segments; also recorded: normal length neurites”, the “change of fEPSP magnitude by AO alone” value ([2]; AO alone (0.1 µM)) was “did not cause significant changes” and the “maximal fEPSP amplitude, Ab-AO group” value ([2]; slices incubated with 1 µM Ab and 0.1 µM AO, mean ± SE) was 3.61± 0.49 mV.

In the case of vitamin E, the “enhancement … by anti-oxidants” value (FAM-Aβ42) is reported as “neither of these anti-oxidants could enhance the degradation”.
